Assay results gathered from unrelated publications.
Each line is one published result; the experiments were not run side by side.
MAPK14: Mitogen-activated protein kinase 14 (MAPK14, Homo sapiens, UniProt Q16539)
Dihydrofolate reductase: Dihydrofolate reductase (Bos taurus, UniProt P00376)

NC/C(=C\F)COc1cccc(Cn2c(=S)[nH]c(=O)c3[nH]cnc32)c1
IC50 (Amine oxidase [copper-containing] 3 (Rattus norvegicus, UniProt O08590); enzyme activity; inhibitor): 0.005 µM

c1ccc(-c2n[nH]cc2-c2ccncn2)nc1
IC50 (MAPK14; enzyme activity; inhibitor; ADP detection): 1.5 µM

NC(=O)c1nnn(Cc2cc(Cl)c(C(=O)c3ccc(Cl)cc3)c(Cl)c2)c1N
IC50 (5-hydroxytryptamine receptor 1A (HTR1A, Homo sapiens, UniProt P08908); cAMP; antagonist): 1.75 µM

COc1ccc(N2N=C(C(C)=O)SC2=C(C#N)C(=O)c2ccc(Nc3cnccn3)cc2)cc1
IC50 (Dihydrofolate reductase; enzyme activity; inhibitor): 3.82 µM

COc1cc(C(=O)O)ccc1O
IC50 (Sucrase-isomaltase, intestinal (Si, Rattus norvegicus, UniProt P23739); enzyme activity; inhibitor; absorbance): 1650 µM

CNCc1cc(-c2cc(O)ccc2OC(F)(F)F)ccc1F
IC50 (Estrogen receptor (ESR1, Homo sapiens, UniProt P03372, Y537S); coactivator recruitment; TR-FRET): ~18 µM

c1ccc(Cc2[nH]nc(-c3ccccn3)c2-c2ccnc3ccccc23)cc1
IC50 (MAPK14; enzyme activity; inhibitor; ADP detection): 5.2 µM

N=c1sc(C(=O)c2ccc(Nc3cnccn3)cc2)nn1-c1ccccc1
IC50 (Dihydrofolate reductase; enzyme activity; inhibitor): 6.49 µM

Oc1ccccc1-c1n[nH]cc1-c1ccnc2ccccc12
IC50 (MAPK14; enzyme activity; inhibitor; ADP detection): 0.73 µM

COc1ccc(N2N=C(C(=O)c3ccc(Nc4cnccn4)cc3)SC2=C(C#N)C#N)cc1
IC50 (Dihydrofolate reductase; enzyme activity; inhibitor): 0.36 µM

Fc1ccc(Cc2[nH]nc(-c3ccccn3)c2-c2ccnc3ccccc23)cc1
IC50 (MAPK14; enzyme activity; inhibitor; ADP detection): 3.5 µM

CC(C)(C)NS(=O)(=O)c1cccc(C(=O)N2CC3(CCC4(CC4)CC3)c3cc(NS(C)(=O)=O)ccc32)c1
IC50 (Kinesin-like protein KIFC1 (KIFC1, Homo sapiens, UniProt Q9BW19); ATPase activity; inhibitor): > 100 µM
